Results taken from ChEMBL document CHEMBL3232844, “Synthesis and structure activity relationships of schweinfurthin indoles” (2014).

Key:
Type in all cases: functional
K562 = assay: Cytotoxicity against human K562 cells; conditions: for CC50: read-out: pLC50 (the source's name) (converted); for TGI: read-out: pTGI (converted)
How it was run: (§1)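 Tested in a 60-cell-line human tumor panel screen; the read-out is growth inhibition, reported as GI50 for each cell line.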

[1] = Cytotoxicity against human EKVX cells; conditions: for CC50: read-out: pLC50 (the source's name) (converted); for TGI: read-out: pTGI (converted); how it was run: as §1
HOP-92 = assay: Cytotoxicity against human HOP92 cells; conditions: for CC50: read-out: pLC50 (the source's name) (converted); for TGI: read-out: pTGI (converted); how it was run: as §1
NCI-H23 = assay: Cytotoxicity against human NCI-H23 cells; conditions: for CC50: read-out: pLC50 (the source's name) (converted); for TGI: read-out: pTGI (converted); how it was run: as §1
COLO 205 = assay: Cytotoxicity against human COLO205 cells; conditions: for CC50: read-out: pLC50 (the source's name) (converted); for TGI: read-out: pTGI (converted); how it was run: as §1
[2] = Cytotoxicity against human HCT15 cells; conditions: for GI50: HCT-15; for CC50: HCT-15, read-out: pLC50 (the source's name) (converted); for TGI: HCT-15, read-out: pTGI (converted); how it was run: as §1
SW-620 = assay: Cytotoxicity against human SW620 cells; conditions: for CC50: read-out: pLC50 (the source's name) (converted); for TGI: read-out: pTGI (converted)
How it was run: (§2)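 Cell line run as part of the 60-cell-line screening panel; growth inhibition was reported as a GI50 for each line.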

SF-539 = assay: Cytotoxicity against human SF539 cells; conditions: for CC50: read-out: pLC50 (the source's name) (converted); for TGI: read-out: pTGI (converted); how it was run: as §1
SK-MEL-28 = assay: Cytotoxicity against human SK-MEL-28 cells; conditions: for CC50: read-out: pLC50 (the source's name) (converted); for TGI: read-out: pTGI (converted); how it was run: as §1
IGROV-1 = assay: Cytotoxicity against human IGROV1 cells; conditions: for CC50: read-out: pLC50 (the source's name) (converted); for TGI: read-out: pTGI (converted); how it was run: as §1
[3] = Cytotoxicity against human OVCAR5 cells; conditions: for GI50: OVCAR-5; for CC50: OVCAR-5, read-out: pLC50 (the source's name) (converted); for TGI: OVCAR-5, read-out: pTGI (converted); how it was run: as §1
DU-145 = assay: Cytotoxicity against human DU145 cells; conditions: for TGI: read-out: pTGI (converted); how it was run: as §1
[4] = Cytotoxicity against human Hs578T cells; conditions: Hs-578T; for TGI: read-out: pTGI (converted); how it was run: as §1
T47D = assay: Cytotoxicity against human T47D cells; conditions: for CC50: read-out: pLC50 (the source's name) (converted); for TGI: read-out: pTGI (converted); how it was run: as §2
RPMI-8226 = assay: Cytotoxicity against human RPMI8226 cells; conditions: for CC50: read-out: pLC50 (the source's name) (converted); for TGI: read-out: pTGI (converted); how it was run: as §1
Malme-3M = assay: Cytotoxicity against human MALME-3M cells; conditions: for CC50: read-out: pLC50 (the source's name) (converted); for TGI: read-out: pTGI (converted); how it was run: as §1
NCI-H522 = assay: Cytotoxicity against human NCI-H522 cells; conditions: for CC50: read-out: pLC50 (the source's name) (converted); for TGI: read-out: pTGI (converted); how it was run: as §1

Work on COc1cc(/C=C/c2cc(O)c3c(CC=C(C)C)c[nH]c3c2)cc2c1O[C@]1(C)CC[C@@H](O)C(C)(C)[C@H]1C2 yielded a GI50 (K562) of 0.224 µM, a CC50 (K562) of 50.1 µM and a TGI (K562) of 7.76 µM. The GI50 [1] was 1.07 µM, the CC50 [1] was 50.1 µM and the TGI [1] was 50.1 µM. The GI50 (HOP-92) was 0.589 µM, the CC50 (HOP-92) was 50.1 µM and the TGI (HOP-92) was 50.1 µM. The GI50 (NCI-H23) was 0.427 µM, the CC50 (NCI-H23) was 50.1 µM and the TGI (NCI-H23) was 22.4 µM. It also gave a GI50 (COLO 205) of 0.302 µM, a CC50 (COLO 205) of 6.46 µM and a TGI (COLO 205) of 1.35 µM. The GI50 [2] was 0.17 µM, the CC50 [2] was 50.1 µM and the TGI [2] was 1.55 µM. The GI50 (SW-620) was 0.447 µM, the CC50 (SW-620) was 10.7 µM and the TGI (SW-620) was 1.74 µM. It also gave a GI50 (SF-539) of 0.0407 µM, a CC50 (SF-539) of 2.95 µM and a TGI (SF-539) of 0.257 µM. It also gave a GI50 (SK-MEL-28) of 0.55 µM, a CC50 (SK-MEL-28) of 50.1 µM and a TGI (SK-MEL-28) of 1.91 µM. For the same molecule, the GI50 (IGROV-1) was 0.417 µM, the CC50 (IGROV-1) was 50.1 µM and the TGI (IGROV-1) was 50.1 µM. It also gave a GI50 [3] of 15.1 µM, a CC50 [3] of 50.1 µM and a TGI [3] of 50.1 µM. For the same molecule, the GI50 (DU-145) was 3.55 µM, the LC50 (50% lethal concentration) (DU-145) was 50.1 µM and the TGI (DU-145) was 50.1 µM. The GI50 [4] was 0.0708 µM, the LC50 [4] was 50.1 µM and the TGI [4] was 1 µM. For the same molecule, the GI50 (T47D) was 5.25 µM, the CC50 (T47D) was 50.1 µM and the TGI (T47D) was 31.6 µM.
COc1cc(/C=C/c2cc(OC)c3ccn(C)c3c2)cc2c1O[C@]1(C)CC[C@@H](O)C(C)(C)[C@H]1C2 gave a GI50 (K562) of 1 µM, a CC50 (K562) greater than 100 µM and a TGI (K562) of 33.1 µM. It also gave a GI50 (RPMI-8226) of 0.17 µM, a CC50 (RPMI-8226) greater than 100 µM and a TGI (RPMI-8226) of 2 µM. The GI50 [1] was 1.58 µM, the TGI [1] was 49 µM and the GI50 (HOP-92) was 1.2 µM. It also gave a CC50 (HOP-92) greater than 100 µM, a TGI (HOP-92) of 5.75 µM and a GI50 (NCI-H23) of 2.69 µM. The CC50 (NCI-H23) was greater than 100 µM, the TGI (NCI-H23) was 57.5 µM and the GI50 (COLO 205) was 1.38 µM. For the same molecule, the CC50 (COLO 205) was 6.61 µM, the TGI (COLO 205) was 3.02 µM and the GI50 [2] was 1.15 µM. The CC50 [2] was 64.6 µM, the TGI [2] was 6.31 µM and the GI50 (SW-620) was 1.29 µM. The CC50 (SW-620) was 10.5 µM, the TGI (SW-620) was 3.39 µM and the GI50 (SF-539) was 0.214 µM. The CC50 (SF-539) was 57.5 µM, the TGI (SF-539) was 5.5 µM and the GI50 (Malme-3M) was 3.8 µM. The CC50 (Malme-3M) was greater than 100 µM, the TGI (Malme-3M) was 47.9 µM and the GI50 (NCI-H522) was 1.82 µM. The CC50 (NCI-H522) was greater than 100 µM, the TGI (NCI-H522) was 8.13 µM and the GI50 (SK-MEL-28) was 1.74 µM. The CC50 (SK-MEL-28) was 64.6 µM, the TGI (SK-MEL-28) was 17.4 µM and the GI50 (IGROV-1) was 2.24 µM. For the same molecule, the CC50 (IGROV-1) was 95.5 µM, the TGI (IGROV-1) was 45.7 µM and the GI50 [3] was 4.57 µM. For the same molecule, the CC50 [3] was greater than 100 µM, the TGI [3] was 38 µM and the GI50 (DU-145) was 2.45 µM. For the same molecule, the LC50 (50% lethal concentration) (DU-145) was greater than 100 µM, the TGI (DU-145) was 66.1 µM and the GI50 [4] was 0.355 µM. It also gave an LC50 [4] greater than 100 µM, a TGI [4] of 5.01 µM and a GI50 (T47D) of 4.37 µM. The CC50 (T47D) was greater than 100 µM and the TGI (T47D) was 38.9 µM.
Molecule COc1cc(/C=C/c2cc(O)c3c(C/C=C(\C)CCC=C(C)C)c[nH]c3c2)cc2c1O[C@]1(C)CC[C@@H](O)C(C)(C)[C@H]1C2 has a GI50 (K562) of 0.417 µM, a CC50 (K562) greater than 100 µM and a TGI (K562) of 8.71 µM. It also gave a GI50 (RPMI-8226) of 0.158 µM, a CC50 (RPMI-8226) greater than 100 µM and a TGI (RPMI-8226) of 1.66 µM. For the same molecule, the GI50 [1] was 0.724 µM, the CC50 [1] was greater than 100 µM and the TGI [1] was 4.47 µM. It also gave a GI50 (HOP-92) of 0.724 µM, a CC50 (HOP-92) greater than 100 µM and a TGI (HOP-92) of 8.71 µM. For the same molecule, the GI50 (NCI-H23) was 2.45 µM, the CC50 (NCI-H23) was greater than 100 µM and the TGI (NCI-H23) was 24.5 µM. For the same molecule, the GI50 (COLO 205) was 0.331 µM, the CC50 (COLO 205) was 6.31 µM and the TGI (COLO 205) was 1.02 µM. For the same molecule, the GI50 [2] was 0.741 µM, the CC50 [2] was 53.7 µM and the TGI [2] was 6.76 µM. The GI50 (SF-539) was 0.229 µM, the CC50 (SF-539) was 6.03 µM and the TGI (SF-539) was 1.45 µM. For the same molecule, the GI50 (Malme-3M) was 2.95 µM, the CC50 (Malme-3M) was greater than 100 µM and the TGI (Malme-3M) was 61.7 µM. The GI50 (NCI-H522) was 2.63 µM, the CC50 (NCI-H522) was greater than 100 µM and the TGI (NCI-H522) was 16.6 µM. It also gave a GI50 (IGROV-1) of 1.62 µM, a CC50 (IGROV-1) greater than 100 µM and a TGI (IGROV-1) greater than 100 µM. It also gave a GI50 [3] of 15.1 µM, a CC50 [3] greater than 100 µM and a TGI [3] greater than 100 µM. For the same molecule, the GI50 (DU-145) was 5.37 µM, the LC50 (50% lethal concentration) (DU-145) was greater than 100 µM and the TGI (DU-145) was greater than 100 µM. The GI50 (T47D) was 6.92 µM, the CC50 (T47D) was greater than 100 µM and the TGI (T47D) was greater than 100 µM.
In the case of COc1cc(/C=C/c2cc(OC)c3cc[nH]c3c2)cc2c1O[C@]1(C)CC[C@@H](O)C(C)(C)[C@H]1C2, the GI50 (K562) is reported as 0.324 µM, the CC50 (K562) is reported as greater than 100 µM and the TGI (K562) is reported as 1.38 µM. The GI50 (RPMI-8226) was 0.0282 µM, the CC50 (RPMI-8226) was greater than 100 µM and the TGI (RPMI-8226) was 0.0851 µM. It also gave a GI50 [1] of 0.537 µM, a CC50 [1] greater than 100 µM and a TGI [1] of 6.03 µM. The GI50 (NCI-H23) was 0.692 µM, the CC50 (NCI-H23) was greater than 100 µM and the TGI (NCI-H23) was 3.39 µM. For the same molecule, the GI50 (COLO 205) was 0.219 µM, the CC50 (COLO 205) was 0.891 µM and the TGI (COLO 205) was 0.447 µM. It also gave a GI50 [2] of 0.398 µM, a CC50 [2] greater than 100 µM and a TGI [2] of 7.94 µM. For the same molecule, the GI50 (SW-620) was 0.309 µM, the CC50 (SW-620) was 5.5 µM and the TGI (SW-620) was 1.35 µM. It also gave a GI50 (SF-539) of 0.141 µM, a CC50 (SF-539) of 3.09 µM and a TGI (SF-539) of 0.468 µM. The GI50 (Malme-3M) was 0.575 µM, the CC50 (Malme-3M) was greater than 100 µM and the TGI (Malme-3M) was 4.9 µM. The GI50 (NCI-H522) was 0.708 µM, the CC50 (NCI-H522) was greater than 100 µM and the TGI (NCI-H522) was 2.88 µM. It also gave a GI50 (SK-MEL-28) of 0.209 µM, a TGI (SK-MEL-28) of 0.776 µM and a GI50 (IGROV-1) of 0.977 µM. The CC50 (IGROV-1) was greater than 100 µM, the TGI (IGROV-1) was 13.5 µM and the GI50 [3] was 1 µM. For the same molecule, the CC50 [3] was greater than 100 µM, the TGI [3] was 6.03 µM and the GI50 (DU-145) was 1.07 µM. For the same molecule, the LC50 (50% lethal concentration) (DU-145) was greater than 100 µM, the TGI (DU-145) was 4.37 µM and the GI50 [4] was 0.0513 µM. For the same molecule, the LC50 [4] was greater than 100 µM, the TGI [4] was 0.776 µM and the GI50 (T47D) was 2.82 µM. It also gave a CC50 (T47D) greater than 100 µM and a TGI (T47D) of 50.1 µM.
